pIC50, pKd: −log10 of the molar value. Activity calls are given as the source filed them. No cut-off for these calls is given here.
What was measured:
[1] = Upregulation of glutathione S-transferase Yc1 subunit gene expression in serum-deprived neonatal Wistar rat cardiomyocyte at 0.37 uM incubated for 21 hrs by microarray analysis relative to control; type: functional, Cardiac muscle cell
Outline: (§1)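 Primary neonatal rat cardiomyocytes, isolated by proteinase digestion with preplating to deplete nonmyocytes, cultured in serum-free medium with or without 0.37 μM compound for 21 hr. Total RNA was recovered and global expression profiled on an Affymetrix GeneChip rat genome U34A array (about 7000 known genes). Change is relative to untreated cells.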

Cardiac muscle cell [2] = assay: Cytoprotective activity against serum deprivation-induced neonatal Wistar rat cardiomyocyte death assessed as increase in cell viability measured after 4 days by WST-8 assay; type: functional
Outline: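 Primary neonatal rat cardiomyocytes were isolated by proteinase digestion, with preplating to remove adherent non-myocytes. Death was induced by serum deprivation at low density (3×10^5 cells/ml) for 4 days with compound present. Viability was read by WST-8. MEC1.5 is the concentration giving a 50% rise in viability. n = 3.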

[3] = Upregulation of glutathione S-transferase Ya subunit gene expression in serum-deprived neonatal Wistar rat cardiomyocyte at 0.37 uM incubated for 21 hrs by microarray analysis relative to control; type: functional, Cardiac muscle cell; outline: as §1
[4] = Upregulation of glutathione S-transferase Y(b) subunit gene expression in serum-deprived neonatal Wistar rat cardiomyocyte at 0.37 uM incubated for 21 hrs by microarray analysis relative to control; type: functional, Cardiac muscle cell; outline: as §1
[5] = Upregulation of NAD(P)H: quinone reductase gene expression in serum-deprived neonatal Wistar rat cardiomyocyte at 0.37 uM incubated for 21 hrs by microarray analysis relative to control; type: functional, Cardiac muscle cell
Outline: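 Primary neonatal rat cardiomyocytes cultured with or without 0.37 μM compound in serum-free medium for 21 hr. Total RNA profiled on the rat genome U34A GeneChip array (about 7000 known genes).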

Homo sapiens = organism: Homo sapiens; assay: Binding affinity to BTZO-12 sensor chip immobilized recombinant human N-terminal His-tagged MIF C59S mutant expressed in Escherichia coli BL21 (DE3) by SPR analysis
Outline: (§2)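 Sensor chip carrying immobilized BTZO-12; MIF (wild type or point mutants) passed over it and specific binding monitored by surface plasmon resonance.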

[6] = tested on: Antioxidant response element; assay: Induction of rat ARE activity expressed in MIF-stimulated rat H9c2 cells assessed as increase in ARE luciferase activity at 1 uM measured after 24 hrs by steady-glo luciferase Assay; type: cell-based
Outline: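 H9c2 cells transiently transfected with pGL3-ARE-Luc (rat GST Ya ARE) or mutant-ARE control plasmid, then treated with rMIF with or without 1 μM compound for 24 hr. Luciferase by Steady-Glo; mean ± SD, n = 4.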

[7] = Upregulation of glutathione reductase gene expression in serum-deprived neonatal Wistar rat cardiomyocyte at 0.37 uM incubated for 21 hrs by microarray analysis relative to control; type: functional, Cardiac muscle cell; outline: as §1
[8] = target: Macrophage migration inhibitory factor (Rattus norvegicus) (UniProt P30904); assay: Inhibition of [3H]-BTZO-1 binding to recombinant rat C-terminal His-tagged MIF expressed in Escherichia coli BL21 (DE3) measured after 3 hrs by SPA
Target sequence in this assay (P30904 whole entry, looked up): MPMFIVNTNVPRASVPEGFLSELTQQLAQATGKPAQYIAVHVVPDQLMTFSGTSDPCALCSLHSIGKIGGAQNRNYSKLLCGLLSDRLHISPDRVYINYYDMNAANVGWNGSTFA

[9] = target: T1, Macrophage migration inhibitory factor (Homo sapiens) (UniProt P14174); assay: Binding affinity to BTZO-12 sensor chip immobilized recombinant human C-terminal His-tagged MIF expressed in Escherichia coli BL21 (DE3) by SPR analysis; outline: as §2
T1 sequence (whole entry): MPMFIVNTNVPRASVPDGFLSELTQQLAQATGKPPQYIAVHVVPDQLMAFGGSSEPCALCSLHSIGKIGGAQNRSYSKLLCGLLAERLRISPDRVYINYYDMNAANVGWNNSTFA

[10] = target: T2, Macrophage migration inhibitory factor (Homo sapiens, UniProt P14174); assay: Binding affinity to recombinant human C-terminal His-tagged MIF expressed in Escherichia coli BL21 (DE3) at 400 nM incubated for 6 hrs using labelled compound by scintillation proximity assay
T2 sequence (P14174 whole entry): T1 sequence (whole entry)
Outline: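 Scintillation proximity assay: 6His-tagged protein (hMIF, rat GST Ya or rat VILIP3) captured on copper His-tag SPA beads with [3H]-BTZO-1; emitted light counted on a microplate scintillation counter. Mean of n = 2.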

[11] = tested on: Antioxidant response element; assay: Induction of ARE-mediated GST Ya mRNA expression in MIF siRNA transfected rat H9c2 cells at 3 uM measured after 24 hrs by RT-qPCR analysis; type: cell-based
Outline: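 H9c2 cells transfected with MIF siRNA or control siRNA (100 nM, Oligofectamine), then treated with 3 μM compound with or without 0.8 μM rMIF for 24 hr. GST Ya and HO-1 mRNA by real-time qPCR; mean ± SD, n = 3. MIF effect on drug efficacy tested by Aspin-Welch test.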

[12] = target: Macrophage migration inhibitory factor (Rattus norvegicus) (UniProt P30904); assay: Binding affinity to BTZO-12 sensor chip immobilized recombinant rat MIF expressed in Escherichia coli BL21 (DE3) at pH 7.3 by SPR analysis
Outline: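 SPR on a BTZO-12-type sensor chip with purified recombinant rat MIF, binding compared at pH 6.0 and pH 7.3.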
Target sequence in this assay (P30904 2-115 limits assumed): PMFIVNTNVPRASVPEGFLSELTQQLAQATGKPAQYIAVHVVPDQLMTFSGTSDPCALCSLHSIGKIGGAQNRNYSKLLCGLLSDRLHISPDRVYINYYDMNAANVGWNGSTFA

[13] = Upregulation of heme oxygenase-1 gene expression in serum-deprived neonatal Wistar rat cardiomyocyte at 0.37 uM incubated for 21 hrs by microarray analysis relative to control; type: functional, Cardiac muscle cell; outline: as §1
[14] = Upregulation of gamma-glutamylcysteine synthetase gene expression in serum-deprived neonatal Wistar rat cardiomyocyte at 0.37 uM incubated for 21 hrs by microarray analysis relative to control; type: functional, Cardiac muscle cell; outline: as §1
Cardiac muscle cell [15] = assay: Cytoprotective activity against DOX-induced neonatal Wistar rat cardiomyocyte death assessed as increase in cell viability at 4.6 to 370 nM preincubated for 3 hrs followed by DOX addition and measured after 18 hrs by WST-8 assay; type: functional, cell-based; conditions: dose 4.6-370 nM, time 21.0 hrs
Outline: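 Neonatal rat cardiomyocytes, isolated by proteinase digestion and preplating, pretreated with samples for 3 hr in serum-free medium, then exposed to 200 nM doxorubicin for 18 hr. Viability by WST-8. Mean ± SD, n = 6.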

[16] = target: T1, Macrophage migration inhibitory factor (Homo sapiens); assay: Binding affinity to BTZO-12 sensor chip immobilized recombinant human N-terminal His-tagged MIF expressed in Escherichia coli BL21 (DE3) by SPR analysis; outline: as §2
[17] = Upregulation of multidrug resistance protein gene expression in serum-deprived neonatal Wistar rat cardiomyocyte at 0.37 uM incubated for 21 hrs by microarray analysis relative to control; type: functional, Cardiac muscle cell; outline: as §1
Cardiac muscle cell [18] = assay: Cytoprotective activity against serum deprivation-induced neonatal Wistar rat cardiomyocyte death assessed as suppression of internucleosomal cleavage of genomic DNA at 0.37 uM measured after 3 days by agarose gel electrophoresis; type: functional, cell-based; conditions: time 3.0 day
Outline: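 Neonatal rat cardiomyocytes held with or without 0.37 μM compound in serum-free medium for 3 days. Genomic DNA then isolated and internucleosomal laddering examined by agarose gel electrophoresis.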

[19] = target: Macrophage migration inhibitory factor (Rattus norvegicus) (UniProt P30904); assay: Induction of MIF-stimulated ARE activity in rat H9c2 cells assessed as increase in HO-1 expression at 3 uM incubated for 6 hrs by RT-qPCR analysis; type: cell-based
Target sequence in this assay (P30904 2-115 limits assumed): as above

[20] = target: Macrophage migration inhibitory factor (Rattus norvegicus, UniProt P30904); assay: Inhibition of recombinant rat MIF expressed in Escherichia coli BL21 (DE3) assessed as reduction in tautomerase activity using L-dopachrome carboxy-methyl ester as substrate by spectrophotometry
Sequence of Macrophage migration inhibitory factor (Rattus norvegicus, UniProt P30904) (P30904 2-115 limits assumed): as above
Outline: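 Purified recombinant rat MIF tautomerase assayed with purified L-dopachrome carboxy-methyl ester as substrate in pH 6.0 buffer; rate taken over the initial 30 s. Mean ± SD, n = 4.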

## O=c1nc(-c2ccccn2)sc2ccccc12 [BTZO-1]
[1]
  fold change (FC): 2.1
Cardiac muscle cell [2]; time 4 day
  MEC1.5: 16 nM
Cardiac muscle cell [2]; time 4.0 day
  Activity: Dose-Dependent Effect
[3]
  fold change (FC): 12
[4]
  fold change (FC): 2.5
[5]
  fold change (FC): 9.4
Homo sapiens
  Activity: Active
[6]
  Activity: Active
[7]
  fold change (FC): 4.4
[8]
  pIC50: 7.15
[9]
  Activity: Active
[10]
  pKd: 7.16
[11]
  Activity: inactive
[12]
  Activity: Active
[13]
  fold change (FC): 2
[14]
  fold change (FC): 2.4
Cardiac muscle cell [15]
  Activity: Active
[16]
  Activity: Active
[17]
  fold change (FC): 2.7
Cardiac muscle cell [18]
  Activity: Active
[19]
  Activity: Active
[20]
  pIC50: < 4.52
